# Assay outcomes: PubChem BioAssay, several laboratories
# PKD1 kinase inh – PKD1 (human) kinase inhibition; PKD1 kinase fluorescence polarization assay; inhibition, % (concentration not given with the values); 200,000 compounds, 0.056% hits; AID 797; in the data active = inhibition above about 50%
# ROMK primary – human ROMK K+ channel modulation, primary screen; Tet-inducible ROMK, thallium flux fluorescence; actives lie on both sides; B-score at 10 µM; P48048; 130,000 compounds, 2% hits; AID 1918;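 active = signal ratio slope over the read window, or its plate-corrected B-score, at least 3 SD from the plate mean, either direction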;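 note: B-score of the F/F0 ratio slope over 7 to 12 s after thallium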
# Redox H2O2 prof – compounds producing H2O2 with reducing agent – biochemical, NIH compound library profiling, artefact control for MLSCN library redox annotation, primary screen; DTT-dependent redox cycling H2O2, phenol red/HRP absorbance; 100% = 100 µM peroxide control, 0% = buffer; activation, % at 10 µM; 200,000 compounds, 0.03% hits;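 active = activation of at least 50% relative to the plate's high and low controls in the primary single-dose screen; inactive = activation below 50%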;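 note: compound incubated with DTT at 0.8 mM final as the reducing agent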
# Mdm2 ligase inh – inhibitors of human Mdm2 E3 ubiquitin ligase; cell-based MDM2 ubiquitination luciferase reporter, 2 h; 0 = plate control, 100 = twice control, blank-subtracted; signal enhancement, % at 5 µM; Q00987; 210,000 compounds, 0.11% hits; AID 1230;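 active = signal enhancement of 30% or more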;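 note: luminescence tracks abundance of the self-degrading MDM2-luciferase fusion protein; higher signal means inhibition of MDM2 E3 ligase activity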
#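 Buffer or medium: Cells held in DMEM | Assay system: Stable mammalian line carrying autodegrading MDM2–luciferase fusion reporter | Quantity: 2000 cells/well | Times: 4 h settle plus 2 h compound, 37 °C | Doses: One concentration, 5 µM, with 0.2% DMSO | Technique: Luminescence with SteadyLite reagent, 15 min at room temperature | Benchmarks: Plate controls and plate blanks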
# p97 inhibitor – human p97 ATPase inhibition. P55072. recombinant p97 ATPase, Kinase-Glo ATP luminescence, 3 h. inhibition, % at 8 µM. 220,000 compounds, 0.42% hits. AID 1481; in the data active = inhibition above about 15%;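 note: 0% = DMSO vehicle and 100% = wells lacking enzyme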
# Cl transport mod – KCC2 (human) Cl- transport modulation; KCC2 cells, thallium flux FluoZin-2 fluorescence; 190,000 compounds, 2.2% hits; B-score of Tl+ flux slope (higher = more flux/activation; lower = inhibition) at 10 µM; AID 1456; Q9H2X9;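 active = thallium flux slope and its plate-corrected score both differing from the plate sample mean at a set confidence after two filtering rounds, in either direction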;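 note: slope of fluorescence scaled to starting intensity during 10 to 20 s after thallium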
# Target sequence (Q9H2X9 whole entry, looked up): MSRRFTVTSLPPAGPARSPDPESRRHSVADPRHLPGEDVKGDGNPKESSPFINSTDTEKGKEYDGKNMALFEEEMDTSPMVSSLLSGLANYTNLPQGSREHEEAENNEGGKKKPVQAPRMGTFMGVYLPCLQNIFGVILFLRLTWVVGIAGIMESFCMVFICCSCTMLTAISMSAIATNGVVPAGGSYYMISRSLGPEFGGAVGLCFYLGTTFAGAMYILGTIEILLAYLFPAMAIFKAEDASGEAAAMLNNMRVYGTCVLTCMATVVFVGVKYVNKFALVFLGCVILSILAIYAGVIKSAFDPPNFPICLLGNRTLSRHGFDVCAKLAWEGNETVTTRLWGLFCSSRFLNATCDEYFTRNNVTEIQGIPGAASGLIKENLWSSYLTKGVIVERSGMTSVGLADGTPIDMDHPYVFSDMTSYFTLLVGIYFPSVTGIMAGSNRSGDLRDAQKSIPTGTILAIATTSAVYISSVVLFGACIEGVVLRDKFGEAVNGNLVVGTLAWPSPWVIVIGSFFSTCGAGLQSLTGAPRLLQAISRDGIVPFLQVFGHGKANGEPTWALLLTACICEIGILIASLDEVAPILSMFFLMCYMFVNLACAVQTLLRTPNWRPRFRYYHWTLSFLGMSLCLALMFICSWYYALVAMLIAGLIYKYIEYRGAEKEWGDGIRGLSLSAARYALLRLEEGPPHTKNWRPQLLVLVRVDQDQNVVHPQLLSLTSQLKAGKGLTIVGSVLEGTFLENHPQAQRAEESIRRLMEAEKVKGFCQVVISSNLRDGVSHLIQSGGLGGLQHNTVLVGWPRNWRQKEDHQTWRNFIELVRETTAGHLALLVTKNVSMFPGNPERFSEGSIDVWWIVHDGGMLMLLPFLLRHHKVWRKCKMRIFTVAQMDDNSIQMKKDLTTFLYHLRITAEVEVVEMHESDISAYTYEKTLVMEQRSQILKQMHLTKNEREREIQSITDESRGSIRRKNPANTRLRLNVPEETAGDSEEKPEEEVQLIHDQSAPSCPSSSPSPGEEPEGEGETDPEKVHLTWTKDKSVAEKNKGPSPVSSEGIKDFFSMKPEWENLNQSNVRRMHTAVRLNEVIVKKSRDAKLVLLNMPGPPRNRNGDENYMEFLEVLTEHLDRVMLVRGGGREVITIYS
# KCC2 secondary – confirmation of human KCC2 transport modulators | shares compounds with Cl transport mod | HEK293-KCC2, thallium flux, FluoZin2 fluorescence; hits give high values | normalised thallium flux (F/F0 slope) at 10 µM | 3,700 compounds, 15% hits | AID 1713;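 active = thallium flux slope above the same plate's solvent-only control mean plus 3 SD; inconclusive = the two replicate wells disagree; inactive = no significant difference from solvent-only control wells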
# KCC2 bumet counter – thallium flux despite bumetanide block in KCC2 cells, secondary assay 3; shares compounds with Cl transport mod; HEK293-KCC2 + bumetanide/ouabain, thallium flux FluoZin2; hits give high values; normalized thallium flux at 10 µM; 3,700 compounds, 49% hits; AID 1714;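 active = thallium entry rate above the same plate's blocked-transporter control wells by more than 3 SD; inconclusive = the two repeat wells disagree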;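 note: raw slope of fluorescence over initial fluorescence between 10 and 20 s after thallium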
# KCC2 sec2 – KCC2 (human) modulation, second secondary assay | shares compounds with Cl transport mod | HEK293-KCC2, thallium flux FluoZin2 fluorescence; actives lie on both sides; F/F0 rise rate, 10–20 s post-thallium | normalized thallium flux at 10 µM | 3,700 compounds, 23% hits | AID 1715;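 active = thallium flux slope more than 3 SD above or below the plate's solvent-only control mean, mostly below; inconclusive = the two repeat wells disagreed; inactive = no significant shift from solvent-only controls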;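 note: raw slope with 0.1% DMSO as baseline and bumetanide as block control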
# HEK counter1 – parental HEK flux effect, counter-screen. 3,700 compounds, 46% hits. thallium flux rate (normalised fluorescence) at 10 µM. shares compounds with Cl transport mod. HEK293 parental cells, thallium flux FluoZin2, ouabain; baseline-ratio fluorescence slope, 10–20 s after thallium;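 active = thallium flux rate significantly above the same plate's solvent-only control wells, beyond their mean plus 3 SD; inconclusive = the two replicate wells gave conflicting results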
# KCC2 ouabain – KCC2 (human) modulation, ouabain retest | shares compounds with Cl transport mod | HEK293-KCC2, thallium flux FluoZin2 fluorescence; bidirectional: low = inhibitor, high = activator | raw Tl+ flux slope (below DMSO = inhibition, above = activation) at 10 µM | 3,700 compounds, 48% hits;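 active = thallium flux slope beyond 3 SD from same-plate DMSO control mean in most replicates, usually higher, sometimes lower; inconclusive = repeat tests gave conflicting results; inactive = no significant difference from controls in most replicates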;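 note: slope of initial-normalized fluorescence between seconds 10 and 20 after thallium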
# HEK293 Tl flux2 – acts in parental HEK cells, second KCC2 counter-screen | shares compounds with Cl transport mod | thallium flux slope at 10 µM | HEK293 parental, thallium flux FluoZin-2 fluorescence slope | 3,700 compounds, 33% hits;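 active = thallium flux slope above the same plate's solvent-control mean plus 3 SD in both duplicate wells; inconclusive = duplicate wells that disagreed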;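 note: run without ouabain in cells lacking the KCC2 cotransporter; slope of fluorescence scaled to its starting value between 10 and 20 s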
# The depositor's hits bear a star; ? = inconclusive; . = no result shown. Hits are enriched below; roughly 3.4% of the tested compounds scored in any of these assays.
SMILES,PKD1 kinase inh,ROMK primary,Redox H2O2 prof,Mdm2 ligase inh,p97 inhibitor,Cl transport mod,KCC2 secondary,KCC2 bumet counter,KCC2 sec2,HEK counter1,KCC2 ouabain,HEK293 Tl flux2
CC(C)(C)NC(=S)N/N=C/c1c(Cl)cccc1Cl,.,.,.,-10.8,7.1,7.77*,0.00754,0.00937*,0.0301,0.0118*,0.0218,0.0129*
CNc1ccc(/C=C(\CCC(=O)O)c2nc3ccccc3s2)cc1[N+](=O)[O-],8.4,0.0354,0.1,-16.5,4.2,-5.47*,0.00944,0.00618,0.0248*,0.00834,0.0127*,0.0115
Cc1ccc(S(=O)(=O)Nc2ccc(C(OC(=O)c3ccccc3[N+](=O)[O-])(C(F)(F)F)C(F)(F)F)cc2)cc1,12.2,.,-0.3,-5.8,7.1,0.0629,.,.,.,.,.,.
COc1ccccc1N1CCN(CC(=O)Nc2ccc(CN3CCCCC3)cc2)CC1,-13.6,-0.0313,-0.2,7.1,-2.6,.,.,.,.,.,.,.
S=C(N/N=C/c1ccc(Cl)c(Cl)c1)Nc1ccccc1Cl,1.3,-0.134,-1.6,-7.2,3.6,3.93*,0.0106,0.0302*,0.0348,0.0159*,0.032*,0.0124*
O=C(/C=C/Nc1nccs1)C(F)(F)Cl,0.4,0.174,-0.2,-9.2,3.4,8.86*,?,0.0171*,0.0377*,0.0156*,?,0.0152*
O=C(C1CCN(S(=O)(=O)c2cccc3cccnc23)CC1)N1CCN(c2ccc(Cl)cc2)CC1,-6.9,.,-0.2,-13.4,6.7,-3.73*,0.00826,?,0.0308,0.00679,0.0207,0.0101
CC1=CC(C)C2(COC(c3ccc[n+](C)c3)OC2)C(C)C1 (centres undefined),1.5,-0.957,-0.3,0.3,2.1,0.717,.,.,.,.,.,.
OCC1N=C(c2ccccn2)OC1c1ccccc1 (centres undefined),-19.4,.,1.1,-4.9,1.2,-5.84*,0.00722,0.00703,0.0299,0.00719,0.0204,0.0105*
C(=C\c1nc(-c2cccnc2)no1)/c1ccccc1,-2.8,-0.318,-0.3,-25.2,1.8,-0.554,.,.,.,.,.,.
COc1cccc(N2CCN(S(=O)(=O)c3ccc4nc(-c5ccccc5)[nH]c4c3)CC2)c1,0.9,1.28,-0.1,-8.5,9.4,9.13*,0.00867,0.00507,0.0307,0.00778,0.019,0.0101
O=C1C2CC=CCC2C(=O)N1Nc1ccccc1 (centres undefined),3.7,0.746,-1.5,-1.6,5.7,-0.355,.,.,.,.,.,.
CCc1ccccc1OCC(=O)NC1CCCC1,-6.2,.,-1.4,2.7,-6.6,-0.264,.,.,.,.,.,.
N=C1SC(c2ccccc2)C(=O)N1c1ncc(Cc2ccccc2Cl)s1 (centres undefined),-5.9,0.657,0.1,0.4,-1.3,5.79*,0.0071,0.0198*,0.0312,0.0158*,?,0.0198*
Cc1cccc(CSCCNC(=O)CCSc2ccccc2)c1,-7.1,-1.35,9.4,-6.4,-0.1,-2.05,.,.,.,.,.,.
COc1ccc(C2OC(=O)CC2C(=O)NCc2ccc(Cl)cc2)cc1OC (centres undefined),1.8,-0.00183,-0.2,-20.2,4.7,-0.0243,.,.,.,.,.,.
NNC(=O)c1cc(-c2cccs2)nc2ccccc12,.,.,.,-13.3,4.3,0.386,.,.,.,.,.,.
O=C(Cn1cnc2c(nnn2Cc2ccccc2)c1=O)c1ccccc1,-1.6,.,-1.4,-5.9,0.4,-4.72*,0.00594,0.00484,0.0237*,?,0.0136*,0.0112
Cc1ccc(OCC(=O)NCC(=O)n2nc(C)cc2C)cc1,-1.2,0.262,2.3,-7.0,6.2,-1.67,0.00578,0.00472,0.0282*,0.00791,0.0182,0.0109
Cc1nc2c(c(=O)c3ccccc3n2C)c(=O)n1-c1ccc(F)cc1,.,-0.68,.,-12.3,5.1,-0.161,.,.,.,.,.,.
COc1ccc2[nH]c(=O)c(CN(C(=O)C3CCCO3)c3ccc(C)c(C)c3)cc2c1 (centres undefined),.,0.0456,.,9.2,-10.9,-0.407,.,.,.,.,.,.
Cc1ccc(C(=O)O)cc1-c1ccc(/C=C2/NC(=O)N(c3ccccc3)C2=O)o1,1.1,1.54,1.9,-26.0,2.1,-4.64*,0.00675,0.00508,0.0221*,0.00741,0.0136*,0.00927
Cc1nc2ccccn2c1C(=O)Nc1ccc2c(c1)OCCO2,-4.1,0.021,0.2,-38.3,-4.8,-1.3,.,.,.,.,.,.
CCOC(=O)c1nc(C)nc(Sc2n[nH]c(-c3cc(C(F)(F)F)cc(C(F)(F)F)c3)n2)c1C,.,-2.57,.,-9.3,0.5,-3.58*,0.00851,0.00605,0.0345,?,0.0169*,0.0112
Cc1ccccc1-n1c(C)nnc1SCc1nc2ccccc2s1,-5.5,.,-1.1,-32.7,-4.3,-0.892,.,.,.,.,.,.
SMILES,PKD1 kinase inh,ROMK primary,Redox H2O2 prof,Mdm2 ligase inh,p97 inhibitor,Cl transport mod,KCC2 secondary,KCC2 bumet counter,KCC2 sec2,HEK counter1,KCC2 ouabain,HEK293 Tl flux2
COc1cc2nc(=S)n3[nH]c(COc4ccccc4C)nc3c2cc1OC,-0.7,.,0.1,-8.5,-5.8,-9.22*,0.00884,0.00589,0.0294,0.00611*,0.00997*,?
Cc1ccc(-c2csc(NC(=S)NC(=O)c3ccco3)n2)cc1,6.0,0.774,-0.4,0.3,2.9,32.3*,0.0157*,0.0469*,0.0319,0.0279*,0.0394*,0.0132*
Cc1cc(-c2ccccc2)c(C#N)c(=S)[nH]1,-5.0,.,0.4,-12.6,0.6,6.95*,0.0171*,0.0283*,0.0343,0.0162*,0.0277,0.012*
O=C(CSc1nnc(CNc2ccccc2)o1)N1CCCc2ccccc21,11.2,-0.108,3.0,-5.1,4.6,-4.92*,0.0159,0.00456,0.024*,0.0073,0.0139,0.00958
COC(=O)NCC12CC3CC(C1)CC(CNC(=O)OC)(C3)C2,-4.3,-0.0384,0.0,-7.9,-1.6,0.121,0.00749,0.00441,0.0284,0.0071,0.0191,0.00963
O=C(Nc1ccc(OC(F)(F)F)cc1)c1[nH]ncc1[N+](=O)[O-],-0.4,-0.947,-0.2,18.0,4.1,13*,0.00809,0.0204*,0.0328,0.0221*,?,0.0157*
